Test [1] deals with T1, Enoyl-acyl-carrier protein reductase (Plasmodium falciparum, UniProt Q965D5).
T1 sequence (Q965D5 whole entry): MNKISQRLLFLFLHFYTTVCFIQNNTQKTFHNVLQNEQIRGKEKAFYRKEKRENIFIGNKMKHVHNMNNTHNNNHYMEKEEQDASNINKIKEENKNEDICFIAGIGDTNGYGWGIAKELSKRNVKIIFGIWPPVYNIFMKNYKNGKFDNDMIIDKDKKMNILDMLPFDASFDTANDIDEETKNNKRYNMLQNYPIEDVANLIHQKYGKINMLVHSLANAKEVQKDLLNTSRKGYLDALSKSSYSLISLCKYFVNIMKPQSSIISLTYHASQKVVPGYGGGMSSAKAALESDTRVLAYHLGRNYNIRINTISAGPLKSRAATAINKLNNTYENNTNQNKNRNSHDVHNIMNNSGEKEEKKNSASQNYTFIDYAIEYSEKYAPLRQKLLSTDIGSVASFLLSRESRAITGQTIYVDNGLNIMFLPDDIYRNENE
Nature of the test: Inhibition of Plasmodium falciparum recombinant enoyl ACP reductase expressed in BL21 (DE3) cells with respect to NADH. It is filed as cell-based. An outline of the steps: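 Ki via Dixon plot (x-intercept). NADH fixed at 50 and 100 µM, crotonoyl-CoA 200 µM, 200 nM enzyme; inhibitor varied from 1 nM up to its IC50. A340 NADH-consumption assay at 25 °C, pH 7.5; mean of three sets.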

Test [2] has as its target T1, Enoyl-acyl-carrier protein reductase. Nature of the test: Inhibition of Plasmodium falciparum recombinant enoyl ACP reductase expressed in BL21 (DE3) cells with respect to crotonyl CoA. The test is classed as cell-based. Put shortly: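 Ki via Dixon plot (x-intercept). Crotonoyl-CoA fixed at 100 and 200 µM, NADH 100 µM; inhibitor varied from 1 nM up to its IC50. Spectrophotometric NADH oxidation at 340 nm, 25 °C, Tris-NaCl pH 7.5; mean of three sets.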

The target is the same in test [3]. Nature of the test: (§1) Inhibition of Plasmodium falciparum recombinant enoyl ACP reductase expressed in BL21 (DE3) cells. It is filed as biochemical. Put shortly:
(§2)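 His-tagged enzyme from E. coli, Ni-NTA purified. Assay at 25 °C in 150 mM Tris-NaCl pH 7.5, 200 µM crotonoyl-CoA, 100 µM NADH, 200 nM enzyme, 1% DMSO; NADH oxidation followed as A340 decrease. Percent inhibition from residual activity across serial inhibitor dilutions; IC50 by nonlinear regression vs log concentration; mean of three sets.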

Test [4] deals with T2, Enoyl-acyl-carrier protein reductase (Plasmodium falciparum) (UniProt Q965D5).
T2 sequence (whole entry): T1 sequence (Q965D5 whole entry)
The description is as §1. It is filed as biochemical. Put shortly: as §2

A further test has as its system Plasmodium falciparum. In words: Growth inhibition of chloroquine-sensitive Plasmodium falciparum FCK2 in human erythrocytes after 96 hrs. The test is classed as functional, organism-based. Particulars: FCK2, 96 h. An outline of the steps:
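Synchronized early-trophozoite cultures (1-2% parasitemia, 2% hematocrit) in RPMI 1640 with 10% human serum, 0.225% bicarbonate, gentamycin; inhibitor in Me2SO (final ≤0.05%), added up to fourth day. Parasitemia scored by Giemsa-stained microscopy at 48 and 96 h against solvent control. IC50 by nonlinear regression of relative percent parasitemia vs log concentration; three independent experiments.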

Each structure is given as a SMILES string. ≈ marks a conversion by molar mass, not a printed value. Calls of active or inactive are those of the source. The rule behind the calls is not given here.

For `COc1ccc(N2C(=O)/C(=C/c3ccc(C=O)cc3)SC2=S)cc1`, the Ki was found to be 14.4 µM in test [1] and 13.2 µM in test [2]. Further, the IC50 in test [3] came out at 1.5 µM.
Consider `O=C1/C(=C/c2cccc(O)c2)SC(=S)N1c1ccccc1`, for which, in test [3], the IC50 is above 100 µM.
As for `O=C(Nc1cc(Cl)ccc1O)c1cc(-c2ccc(Cl)cc2)on1`, the IC50 in test [3] came out at 75 µM.
As to `COC(=O)CCCCCN1C(=O)/C(=C/c2cc(OC)c(OC)c(OC)c2)SC1=S`, the outcome in test [4] was inactive.
In the case of `CCCCOc1ccc(/C=C2\SC(=S)N(CCCCCC(=O)OC)C2=O)cc1`, the result in test [4] was inactive.
For the compound `CN1C(=O)/C(=C/c2ccc(-c3cc(Cl)cc(Cl)c3)o2)SC1=S`, in test [3], the IC50 was 0.87 µM.
Take `O=C1NC(=S)S/C1=C\c1ccc(-c2ccccc2Cl)o1`: the concentration for half-maximal inhibition (IC50) in test [3] was determined as 35 µM.
On the same count and under the same terms, to `CN1C(=O)/C(=C/c2ccc(-c3cccc(Cl)c3)o2)SC1=S` belongs 30.2 µM.
On the same count and under the same terms, to `O=C(NCCN1CCCc2ccccc21)c1cc(-c2ccc(Cl)s2)nc2ccccc12` belongs 60 µM; to `CN(C)CCOC(=O)CCCCCN1C(=O)/C(=C/c2ccccc2)SC1=S`, above 100 µM.
With `CN1C(=O)/C(=C/c2ccc(-c3ccc(Cl)cc3Cl)o2)SC1=S`, in test [4], the outcome was inactive. Further, the IC50 in test [3] worked out at 0.87 µM.
For `Clc1ccc(CNc2nc(SCc3ccc(Cl)cc3)nc3ccccc23)cc1`, in test [3], the IC50 was determined as 52 µM.
As for `O=C1/C(=C/c2ccc(-c3ccc(Cl)cc3)o2)SC(=S)N1c1cccc(Cl)c1`, in test [3], the IC50 was above 100 µM.
`COc1ccc(Cl)cc1NC(=O)c1cc(-c2ccc(Cl)s2)nc2ccccc12`: the IC50 in test [3] is 60 µM.
Consider `COc1ccc(-c2cc(C(=O)Nc3cc(Cl)ccc3O)no2)cc1`, for which the IC50 in test [3] came to 55 µM.
For the compound `COc1ccc(N2C(=O)/C(=C/c3ccc(OC)c4ccccc34)SC2=S)cc1`, in test [3], the IC50 was found to be 0.87 µM.
As to `COC(=O)CCCCCN1C(=O)/C(=C/c2ccc(Cl)cc2)SC1=S`, in test [3], the IC50 was above 100 µM.
Still for that read-out and setting: to `COc1ccc(N2C(=O)/C(=C/c3ccc(N(C)C)cc3)SC2=S)cc1` belongs above 100 µM; to `Cc1ccc(-c2ccc(/C=C3\SC(=S)NC3=O)o2)cc1Cl`, 28.5 µM; to `COC(=O)CCCCCN1C(=O)/C(=C/c2cccc(O)c2)SC1=S`, above 100 µM.
Still for that read-out and setting: to `O=C1/C(=C/c2ccc(Cl)cc2Cl)SC(=S)N1c1ccc(O)cc1` belongs 25 µM; to `COc1cc(/C=C2\SC(=S)N(c3ccc(O)cc3)C2=O)ccc1O`, 0.87 µM.
In the case of `Oc1cc(Cl)ccc1Oc1ccc(Cl)cc1Cl` [TRICLOSAN], in test [2], the inhibition constant (Ki) was 0.66 µM. Besides, the IC50 in test [3] was determined as 0.066 µM.
On to `CCCOc1ccc(/C=C2\SC(=S)N(CCCCCC(=O)O)C2=O)cc1OC`, for which the half-maximal inhibitory concentration (IC50) in test [3] came out at 45 µM.
Regarding `COc1cc(/C=C2\SC(=S)N(CCCCCC(=O)O)C2=O)ccc1OCc1ccc(Cl)cc1`, the Ki was 5.4 µM in test [1] and 5.1 µM in test [2]. In addition, the IC50 in test [3] amounted to 6.5 µM.
As for `CCCCCCOc1ccc(/C=C2\SC(=S)N(CCCCCC(=O)O)C2=O)cc1OC`, the inhibition constant Ki worked out at 7.3 µM in test [1] and 6.6 µM in test [2]. Also, the concentration for half-maximal inhibition (IC50) in test [3] was 7 µM.
As to `CCc1nnc(NS(=O)(=O)c2ccc(N3C(=O)c4c(Cl)c(Cl)c(Cl)c(Cl)c4C3=O)cc2)s1`, in test [3], the IC50 was determined as 90 µM.
Still for that read-out and setting: to `CN(C)CCOC(=O)CCN1C(=O)/C(=C/c2ccc(Cl)cc2Cl)SC1=S` belongs above 100 µM; to `CCCCCOc1ccc(/C=C2\SC(=S)N(CCCCCC(=O)O)C2=O)cc1OC`, above 100 µM; to `CCN(CC)c1ccc(N2C(=O)/C(=C/c3ccc(OC)cc3)SC2=S)cc1`, above 100 µM.
`O=C1NC(=S)S/C1=C\c1ccc(-c2cc(Cl)cc(Cl)c2)o1`: the inhibitory constant (Ki) was 5.5 µM in test [1] and 4.1 µM in test [2]. Besides, the IC50 in test [3] came out at 6.1 µM.
For `Cc1ccc(-c2ccc(/C=C3\SC(=S)N(C)C3=O)o2)cc1Cl`, the IC50 in test [3] was 0.87 µM.
As for `COc1ccc(N2C(=O)/C(=C/c3ccccc3)SC2=S)cc1`, the IC50 in test [3] is above 100 µM.
In the case of `O=C1NC(=S)S/C1=C\c1ccc(-c2cccc(Cl)c2)o1`, the Ki in test [1] turned out to be 1.05 µM; in test [2], 0.88 µM. For the same compound, the IC50 in test [3] stood at 1.7 µM.
Consider `COc1ccc(N2C(=O)/C(=C/c3c4ccccc4cc4ccccc34)SC2=S)cc1`, for which, in test [3], the IC50 is above 50 µM.
On the same count and under the same terms, to `O=C1c2c(Cl)c(Cl)c(Cl)c(Cl)c2C(=O)N1c1ccc2[nH]c(/C=C/c3ccc(Cl)cc3)nc2c1` belongs 70 µM; to `CCN1C(=O)/C(=C/c2ccc(N(CC)CC)cc2O)SC1=S`, above 100 µM; to `CC(C)c1ccc(/C=C2\SC(=S)N(CCCCCC(=O)O)C2=O)cc1`, above 100 µM.
Still for that read-out and setting: to `CC(C)(C)c1ccc(CS[n+]2cc3ccccc3c(=O)n2Nc2ccc(Cl)nn2)cc1` belongs 50 µM; to `CN1C(=O)/C(=C/c2ccc(-c3ccc(Cl)c(Cl)c3)o2)SC1=S`, above 100 µM; to `COc1ccc(/C=C2\SC(=S)N(c3ccc(OC)cc3)C2=O)cc1`, above 100 µM.
As for `COc1ccc(/C=C2\SC(=S)N(c3ccc(O)cc3)C2=O)cc1`, the results for the Ki in test [1] and in test [2] were 9.1 µM and 8.7 µM, respectively. In addition, the IC50 in test [3] was found to be 10 µM.
With `O=C1NC(=S)S/C1=C\c1ccc(-c2ccc(Cl)c(Cl)c2)o1`, the values for the Ki in test [1] and in test [2] were 0.63 µM and 0.51 µM, respectively. The IC50 in test [3] turned out to be 0.98 µM.
As to `O=C(O)CCCN1C(=O)/C(=C/c2cn(-c3ccccc3)nc2-c2ccc(Cl)cc2)SC1=S`, the IC50 in test [3] is 50 µM.
Same read-out and setting: to `O=C(O)c1cccc(-c2ccc(/C=C3\SC(=S)N(c4cccc(C(F)(F)F)c4)C3=O)o2)c1` belongs 20 µM; to `COc1ccc(N2C(=O)/C(=C/c3ccc(C(C)C)cc3)SC2=S)cc1`, above 100 µM.
On to `O=C1/C(=C/c2ccc(O)c(O)c2)SC(=S)N1c1ccccc1`, for which the half-maximal inhibitory concentration (IC50) came out at 0.75 µM in the test with Plasmodium falciparum and 0.035 µM in test [3]. This compound also came in with an MIC in the test with Plasmodium falciparum of 2.5 µM (≈ 0.824 µg/mL). Moreover, the Ki in test [1] was 0.032 µM; in test [2], 0.0042 µM.
For `CCN1C(=O)/C(=C/c2cc(Cl)c(O)c(Cl)c2)SC1=S`, in test [3], the half-inhibitory concentration (IC50) is above 100 µM.
Take `O=C1NC(=S)S/C1=C\c1ccc(-c2cccc(Cl)c2Cl)o1`: the Ki in test [1] was 0.56 µM; in test [2] it was 0.48 µM. For the same compound, the IC50 in test [3] is 0.87 µM.
Regarding `O=C1NC(=S)S/C1=C\c1ccc(-c2cc(Cl)ccc2Cl)o1`, the inhibition constant (Ki) in test [1] worked out at 2.5 µM; in test [2], 2 µM. Besides, in test [3], the IC50 stood at 6 µM.
Turning to `CCOc1ccc(N2C(=O)/C(=C/c3cccc4ccccc34)SC2=S)cc1`, the outcome in test [4] was inactive.
For the compound `CCc1ccc(/C=C2\SC(=S)N(CCCCCC(=O)OC)C2=O)cc1`, the IC50 in test [3] is above 100 µM.
Take `O=C1/C(=C/c2ccc(-c3cccc(Cl)c3)o2)SC(=S)N1c1cccc(Cl)c1`: the IC50 in test [3] was above 100 µM.
On to `CN(C)c1ccc(/C=C2\SC(=S)N(c3ccc(O)cc3)C2=O)cc1`, for which, in test [3], the half-inhibitory concentration (IC50) came out at 0.87 µM.
Take `Cc1cc(/C=C2\SC(=S)N(CCCCCC(=O)O)C2=O)ccc1OCc1ccccc1`: the IC50 in test [3] was above 100 µM.
In the case of `O=C1/C(=C/c2cccc(O)c2)SC(=S)N1c1ccc(F)cc1`, the IC50 in test [3] was above 100 µM.
The same measure, in the same setting: to `O=C(NC1CCCc2ccccc21)c1cc(Sc2cccc(Cl)c2)nc2ccccc12` (stereo not drawn) belongs 50 µM.
On the same count and under the same terms, under `O=C(O)CCCCCN1C(=O)/C(=C/c2c[nH]c3ccccc23)SC1=S` stands 100 µM.
Still for that read-out and setting: under `O=C1/C(=C/c2ccco2)SC(=S)N1c1cccc(F)c1` stands above 100 µM.

As usually defined, the Ki is a dissociation constant, usually derived from enzyme kinetics or from competition with a known ligand. In general, IC50 refers to the midpoint of a concentration-inhibition curve. For orientation: MIC means the lowest concentration that inhibits growth of the organism. Read a low MIC as a more susceptible organism.

The values are drawn from ChEMBL document CHEMBL1143659, “Discovery of a rhodanine class of compounds as inhibitors of Plasmodium falciparum enoyl-acyl carrier protein reductase” (J Med Chem, 2007).
